Source: ChEMBL document CHEMBL1124786, “Potent, low molecular weight renin inhibitors containing a C-terminal heterocycle: hydrogen bonding at the active site” (J Med Chem, 1990)

Legend:
Renin [1] = target: T1, Renin (Homo sapiens, UniProt P00797); assay: In vitro inhibition of purified human renal renin.
T1 sequence (P00797 whole entry): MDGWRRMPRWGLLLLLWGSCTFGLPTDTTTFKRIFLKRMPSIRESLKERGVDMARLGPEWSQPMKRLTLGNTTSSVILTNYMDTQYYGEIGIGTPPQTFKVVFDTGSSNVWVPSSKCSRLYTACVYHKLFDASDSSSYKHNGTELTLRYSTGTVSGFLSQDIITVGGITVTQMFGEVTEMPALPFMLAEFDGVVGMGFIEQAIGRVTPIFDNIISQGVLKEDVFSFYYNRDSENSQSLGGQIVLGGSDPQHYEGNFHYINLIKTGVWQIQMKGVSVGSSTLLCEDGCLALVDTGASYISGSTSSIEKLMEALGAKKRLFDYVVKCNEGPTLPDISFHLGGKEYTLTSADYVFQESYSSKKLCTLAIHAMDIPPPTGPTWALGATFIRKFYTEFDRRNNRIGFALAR
Outline: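 The enzyme was human renal renin, purified and tested at pH 6.0. The read-out is IC50 in nM.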

Renin [2] = target: T1, Renin; assay: In vitro inhibition of human plasma renin.; type: cell-free
Outline: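 Renin activity was measured in human plasma at pH 7.4, and the result is reported as IC50 in nM.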

Pepsin A (Sus scrofa) = Pepsin A (Sus scrofa) (UniProt P00791); assay: Percent inhibition against porcine pepsin at a concentration of 1 x 10 e-5 M and pH 2
Chain of Pepsin A (Sus scrofa) (P00791 60-385 limits assumed): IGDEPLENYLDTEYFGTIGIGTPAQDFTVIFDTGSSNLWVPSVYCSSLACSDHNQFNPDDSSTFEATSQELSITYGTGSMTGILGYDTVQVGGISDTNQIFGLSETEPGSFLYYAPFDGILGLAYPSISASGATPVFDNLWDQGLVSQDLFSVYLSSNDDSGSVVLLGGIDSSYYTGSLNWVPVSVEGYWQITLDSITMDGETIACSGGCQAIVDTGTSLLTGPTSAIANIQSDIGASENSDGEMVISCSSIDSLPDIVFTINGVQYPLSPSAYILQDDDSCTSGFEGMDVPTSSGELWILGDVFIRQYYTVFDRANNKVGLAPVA

Cathepsin D (Bos taurus) [3] = target: T2, Cathepsin D (Bos taurus) (UniProt P80209); assay: Percent inhibition against bovine Cathepsin D at a concentration of 1 x 10 e-5 M and pH 3
T2 sequence (whole entry): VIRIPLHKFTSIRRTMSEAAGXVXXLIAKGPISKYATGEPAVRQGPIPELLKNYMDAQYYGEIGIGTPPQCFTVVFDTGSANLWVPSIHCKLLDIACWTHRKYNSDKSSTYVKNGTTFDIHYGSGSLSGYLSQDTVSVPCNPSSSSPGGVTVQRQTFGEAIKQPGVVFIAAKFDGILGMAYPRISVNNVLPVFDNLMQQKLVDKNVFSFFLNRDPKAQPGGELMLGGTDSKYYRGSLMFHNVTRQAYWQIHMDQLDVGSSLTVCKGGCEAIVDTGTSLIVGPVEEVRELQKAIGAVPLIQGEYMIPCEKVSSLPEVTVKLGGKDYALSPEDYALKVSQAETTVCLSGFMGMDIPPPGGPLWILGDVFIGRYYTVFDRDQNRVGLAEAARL

Cathepsin D (Bos taurus) [4] = target: T2, Cathepsin D (Bos taurus); assay: Percent inhibition against bovine cathepsin D at a concentration of 1 x 10 e-5 M and pH 3

| IC50 (Renin [1]) | IC50 (Renin [2]) | inhibition (Pepsin A (Sus scrofa)) | inhibition (Cathepsin D (Bos taurus) [3]) | inhibition (Cathepsin D (Bos taurus) [4]) | Compound |
| --- | --- | --- | --- | --- | --- |
| 0.9 nM | 9.2 nM | – | – | – | CON1C[C@@H]([C@H](O)[C@H](CC2CCCCC2)NC(=O)[C@H](Cc2cnc[nH]2)NC(=O)[C@H](Cc2ccccc2)NC(=O)OC(C)(C)C)OC1=O |
| 1.2 nM | 3 nM | 2% | 9% | – | C[C@@H]1CO[C@H]([C@H](O)[C@H](CC2CCCCC2)NC(=O)[C@H](Cc2c[nH]cn2)NC(=O)[C@H](Cc2ccccc2)NC(=O)OC(C)(C)C)C1 |
| 0.63 nM | 2.8 nM | – | – | – | CCN1C[C@@H]([C@H](O)[C@H](CC2CCCCC2)NC(=O)[C@H](Cc2cnc[nH]2)NC(=O)[C@H](Cc2ccccc2)NC(=O)OC(C)(C)C)OC1=O |
| – | – | 0% | 0% | – | CC(C)(C)OC(=O)N[C@@H](Cc1ccccc1)C(=O)N[C@@H](Cc1c[nH]cn1)C(=O)N[C@@H](CC1CCCCC1)[C@@H](O)[C@@H](O)CN=[N+]=[N-] |
| 4.7 nM | 25 nM | – | – | – | CC(C)(C)OC(=O)N[C@@H](Cc1ccccc1)C(=O)N[C@@H](Cc1cnc[nH]1)C(=O)N[C@@H](CC1CCCCC1)[C@@H](O)[C@@H]1CNC(=O)O1 |
| 0.84 nM | 8.2 nM | – | – | – | CC(C)N1C[C@@H]([C@H](O)[C@H](CC2CCCCC2)NC(=O)[C@H](Cc2cnc[nH]2)NC(=O)[C@H](Cc2ccccc2)NC(=O)OC(C)(C)C)OC1=O |
| 1.4 nM | 13 nM | – | – | – | CCN1C[C@@H]([C@H](O)[C@H](CC2CCCCC2)NC(=O)[C@H](Cc2cnc[nH]2)NC(=O)[C@H](Cc2ccccc2)NC(=O)OC(C)(C)C)NS1(=O)=O |
| 1.4 nM | 26 nM | – | – | – | CC(C)ON1C[C@@H]([C@H](O)[C@H](CC2CCCCC2)NC(=O)[C@H](Cc2c[nH]cn2)NC(=O)[C@H](Cc2ccccc2)NC(=O)OC(C)(C)C)OC1=O |
| 8 nM | 63 nM | – | – | – | CC(C)(C)OC(=O)N[C@@H](Cc1ccccc1)C(=O)N[C@@H](Cc1cnc[nH]1)C(=O)N[C@@H](CC1CCCCC1)[C@@H](O)[C@@H](O)CNC=O |
| 43 nM | – | – | – | – | CON1CC([C@H](O)[C@@H](CC2CCCCC2)NC(=O)[C@H](Cc2c[nH]cn2)NC(=O)[C@H](Cc2ccccc2)NC(=O)OC(C)(C)C)OC1=O (single isomer, unassigned) |
| 0.32 nM | 2.3 nM | – | – | – | C[C@H]1C[C@@H]([C@H](O)[C@H](CC2CCCCC2)NC(=O)[C@H](Cc2c[nH]cn2)NC(=O)[C@H](Cc2ccccc2)NC(=O)OC(C)(C)C)OC1=O |
| 1.2 nM | 11 nM | – | – | – | CCN1C[C@@H]([C@H](O)[C@H](CC2CCCCC2)NC(=O)[C@H](Cc2cnc[nH]2)NC(=O)[C@H](Cc2ccccc2)NC(=O)OC(C)(C)C)NC1=O |
| 1 nM | 12 nM | – | – | – | CCCN1C[C@@H]([C@H](O)[C@H](CC2CCCCC2)NC(=O)[C@H](Cc2cnc[nH]2)NC(=O)[C@H](Cc2ccccc2)NC(=O)OC(C)(C)C)OC1=O |
| 0.71 nM | 21 nM | – | – | – | C=C1C[C@@H]([C@H](O)[C@H](CC2CCCCC2)NC(=O)[C@H](Cc2c[nH]cn2)NC(=O)[C@H](Cc2ccccc2)NC(=O)OC(C)(C)C)OC1=O |
| 0.89 nM | 2.8 nM | – | – | – | CC(C)(C)OC(=O)N[C@@H](Cc1ccccc1)C(=O)N[C@@H](Cc1cnc[nH]1)C(=O)N[C@@H](CC1CCCCC1)[C@@H](O)[C@@H]1CC(C)(C)C(=O)O1 |
| 0.7 nM | 7.4 nM | – | – | – | CC(C)(C)OC(=O)N[C@@H](Cc1ccccc1)C(=O)N[C@@H](Cc1c[nH]cn1)C(=O)N[C@@H](CC1CCCCC1)[C@@H](O)[C@@H]1CN(CCO)C(=O)O1 |
| 1.4 nM | 8.8 nM | – | – | – | CN1C[C@@H]([C@H](O)[C@H](CC2CCCCC2)NC(=O)[C@H](Cc2c[nH]cn2)NC(=O)[C@H](Cc2ccccc2)NC(=O)OC(C)(C)C)OC1=O |
| 3.1 nM | 29 nM | – | – | – | CC(C)(C)OC(=O)N[C@@H](Cc1ccccc1)C(=O)N[C@@H](Cc1c[nH]cn1)C(=O)N[C@@H](CC1CCCCC1)[C@@H](O)[C@@H]1CCNC(=O)O1 |
| 3 nM | 21 nM | – | – | – | CC(C)CN1C[C@@H]([C@H](O)[C@H](CC2CCCCC2)NC(=O)[C@H](Cc2cnc[nH]2)NC(=O)[C@H](Cc2ccccc2)NC(=O)OC(C)(C)C)OC1=O |
| – | – | 0% | – | 21% | CCN1C[C@@H]([C@H](O)[C@H](CC2CCCCC2)NC(=O)[C@H](Cc2c[nH]cn2)NC(=O)[C@H](Cc2ccccc2)NC(=O)OC(C)(C)C)OC1=O |
| 1.3 nM | 17 nM | – | – | – | CCON1C[C@@H]([C@H](O)[C@H](CC2CCCCC2)NC(=O)[C@H](Cc2cnc[nH]2)NC(=O)[C@H](Cc2ccccc2)NC(=O)OC(C)(C)C)OC1=O |
| – | 9 nM | – | – | – | CC(C)(C)OC(=O)N[C@@H](Cc1ccccc1)C(=O)N[C@@H](Cc1cnc[nH]1)C(=O)N[C@@H](CC1CCCCC1)[C@@H](O)[C@@H](O)CN=[N+]=[N-] |
| – | – | 0% | – | 0% | CON1C[C@@H]([C@H](O)[C@H](CC2CCCCC2)NC(=O)[C@H](Cc2c[nH]cn2)NC(=O)[C@H](Cc2ccccc2)NC(=O)OC(C)(C)C)OC1=O |

| Compound | IC50 (Renin [1]) | IC50 (Renin [2]) | inhibition (Pepsin A (Sus scrofa)) | inhibition (Cathepsin D (Bos taurus) [3]) | inhibition (Cathepsin D (Bos taurus) [4]) |
| --- | --- | --- | --- | --- | --- |
| CC(C)C[C@H](O)[C@H](O)[C@H](CC1CCCCC1)NC(=O)[C@H](Cc1c[nH]cn1)NC(=O)[C@H](Cc1ccccc1)NC(=O)OC(C)(C)C | – | – | 0% | 0% | – |
